Screening results from PubChem.
MrgX1 antag: human MrgX1 receptor antagonism, primary screen. MRGX1-HEK293 calcium flux, Fluo-4, BAM8-22 antagonism; active compounds read low. B-score at 10 µM. 310,000 tested, 1.3% active. AID 588676;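 active means calcium-response B-score plate-corrected more than 3 library SD below zero, starting fluorescence within 5 deviations, no agonist response on first addition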;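 further: peak minus trough fluorescence over baseline after final BAM8-22 challenge near maximal dose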
Target sequence (Q96LB2 whole entry, looked up): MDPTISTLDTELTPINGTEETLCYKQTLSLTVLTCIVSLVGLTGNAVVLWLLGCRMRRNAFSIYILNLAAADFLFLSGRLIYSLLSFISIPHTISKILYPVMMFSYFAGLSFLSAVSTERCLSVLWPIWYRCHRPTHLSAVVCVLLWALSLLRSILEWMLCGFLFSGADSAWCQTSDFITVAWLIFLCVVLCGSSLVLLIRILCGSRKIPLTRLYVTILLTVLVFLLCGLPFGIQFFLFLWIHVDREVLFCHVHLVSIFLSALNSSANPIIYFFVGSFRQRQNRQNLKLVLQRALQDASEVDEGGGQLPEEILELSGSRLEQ
MrgX1 agonist: activates human MrgX1 receptor signaling; Q96LB2; MrgX1-HEK293 cells, Fluo-4 calcium fluorescence, agonist mode; active compounds read high; 310,000 tested, 0.44% active; B-score at 10 µM; AID 588627;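 active means calcium response B-score plate-corrected fluorescence ratio at least 3 library SD, with starting fluorescence B-score inside 5 SD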
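Test system: HEK293 cells stably expressing human MrgX1 receptor; amount: 15,000 cells per well; doses: compound delivered in addition one of three; times: overnight plating before 1 h dye loading; detection: Fluo-4 NW calcium-flux fluorescence, kinetic read; read-out basis: B-scored fluorescence response ratio; controls: positive and negative controls per plate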
MrgX1 PAM: allosterically activates human MrgX1 receptor signaling; MrgX1-HEK293, Fluo-4 calcium flux, FDSS; active compounds read high; 310,000 tested, 0.63% active; B-score at 10 µM; AID 588675; Q96LB2;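 active means plate-corrected calcium response at least 3 library SD above typical, normal starting fluorescence, not activating the receptor alone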;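 further: compound read alongside a low EC10 to EC30 dose of BAM8-22 agonist; peak minus trough fluorescence over baseline measured at the second addition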
RGS4 pot: RGS4 potentiation or activation; HEK293 M3R/inducible RGS4, carbachol calcium flux Fluo4; active compounds read low; B-score at 10 µM; 310,000 tested, 0.92% active; AID 463111;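 active means B-score of the integrated calcium signal more than 4 SD below the library mean, with starting fluorescence not abnormally high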;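 further: negative B-score means reduced calcium response which marks RGS4 activation or potentiation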
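Also added: carbachol at ECmax as muscarinic agonist stimulus; Assay system: HEK293 cells with stable M3R and inducible RGS4; Timing: overnight RGS4 induction, 30 min dye load 37 °C, 20 min compound RT; Measured by: Fluo4-AM (2 µM) calcium-flux fluorescence, kinetic read.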
RGS4 inh: human RGS4 inhibition | 310,000 tested, 0.45% active | P49798 | HEK293 M3R/RGS4 inducible, Fluo-4 calcium flux; active compounds read high; triggered by carbachol at its EC20 | B-score at 10 µM | AID 463165;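 active means B-score, a plate-corrected calcium signal, over three deviations above library mean, with baseline fluorescence within five deviations of library mean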;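 further: RGS4 expression induced by doxycycline in cells with stable M3 receptor; B-score is computed from the integrated fluorescence ratio over baseline after carbachol; higher B-score means a larger calcium signal and so more RGS4 inhibition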
Target sequence (P49798 whole entry, looked up): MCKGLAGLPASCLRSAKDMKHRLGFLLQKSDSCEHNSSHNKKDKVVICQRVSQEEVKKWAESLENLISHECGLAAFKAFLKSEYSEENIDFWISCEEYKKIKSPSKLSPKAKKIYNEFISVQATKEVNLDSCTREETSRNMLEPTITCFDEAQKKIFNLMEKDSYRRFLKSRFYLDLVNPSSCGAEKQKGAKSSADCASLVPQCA
MrgX1 ant reconf: reconfirmed antagonist of human MrgX1 receptor signaling | shares compounds with MrgX1 antag | MrgX1-HEK293, BAM8-22 calcium flux, Fluo-4; active compounds read low | remaining BAM8-22 calcium response % of control (active compounds read low), % at 10 µM | 2,300 tested, 19% active | AID 602420;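 active means remaining agonist calcium response no higher than 100% minus 3 SD of agonist-only control wells, with starting fluorescence near control levels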;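 further: agonist BAM8-22 given at a near maximal EC90 to ECmax level; peak minus minimum fluorescence divided by baseline after agonist addition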
HEK293 Ca flux: activity in parental HEK293 cells lacking MrgX1; shares compounds with MrgX1 antag; Fluo-4 calcium fluorescence, FDSS; fluorescence ratio F(max-min)/F0 at 10 µM; 4,000 tested, 2% active;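 active means duplicate-averaged calcium fluorescence ratio at least three times the standard deviation of buffer wells, a nonspecific response in parental cells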
HEK293 Ca counter: counter-screen for MrgX1 allosteric activators: effect in parental HEK293 cells; shares compounds with MrgX1 antag; parental HEK293 calcium flux, Fluo-4 fluorescence ratio; active compounds read high; fluorescence ratio F(max-min)/F0 at 10 µM; 4,000 tested, 0.4% active;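 active means calcium fluorescence ratio, averaged over duplicates, at least 3 SD of the buffer-well ratio, meaning a nonspecific response in receptor-free cells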;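 further: untransfected parental HEK293 lacking MrgX1 used as counterscreen for MrgX1 allosteric activators; fluorescence change taken during the second addition on a kinetic imager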
HEK293 Ca cntr2: counter-screen for MrgX1 activators: effect in parental HEK293 cells; shares compounds with MrgX1 antag; Fluo-4 calcium fluorescence (FDSS); active compounds read high; fluorescence ratio F(max-min)/F0 at 10 µM; 4,000 tested, 8.7% active;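 active means calcium fluorescence ratio at least three times the spread of buffer wells, meaning a non-specific response in parental cells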
An asterisk follows results filed as active; i = inactive; nt = no result shown; ! = not confirmed by another sample. The list is not random: actives were taken first. Their share in the collection is about 3.5%.

SMILES | MrgX1 antag | MrgX1 agonist | MrgX1 PAM | RGS4 pot | RGS4 inh | MrgX1 ant reconf | HEK293 Ca flux | HEK293 Ca counter | HEK293 Ca cntr2
CCOc1ccc(S(=O)(=O)n2ccnc2C)cc1 | i | i | i | i | i | nt | nt | nt | nt
CN(C(=O)c1cccs1)c1ccccc1C(=O)O | -5.7* | i | i | i | i | i | i | i | i
Cc1ccc2cc(C3CC(c4ccco4)=NN3S(C)(=O)=O)c(Cl)nc2c1 (configuration not stated) | i | i | i | i | i | nt | nt | nt | nt
Cc1onc(-c2ccccc2Cl)c1C(=O)Nc1ccc(Br)cc1 | i | i | i | i | i | nt | nt | nt | nt
CCOc1ccc(S(=O)(=O)c2c[nH]c3ccccc3c2=O)cc1 | i | i | i | i | i | nt | nt | nt | nt
CCc1sc(NC(=O)C(C)C)nc1-c1ccccc1 | i | i | i | i | i | nt | nt | nt | nt
CNC(=O)C(=O)NCC1CCCN1S(=O)(=O)c1cccs1 (configuration not stated) | i | i | i | i | i | nt | nt | nt | nt
COCCCNC(=O)C1CC(=O)N(C2CCCC2)C1 (configuration not stated) | -4.8* | i | i | i | i | i | i | i | i
COc1ccc(S(=O)(=O)N(CCc2ccccc2)CC(N)=O)cc1 | -5.4* | i | i | i | i | i | i | i | i
Nc1nc(Cl)nc2c1ncn2C1CC(O)C(CO)O1 (configuration not stated) | -5.1* | i | i | i | i | i | i | i | i
c1ccc2c(c1)CC(N1CCCCC1)c1ccccc1S2 (configuration not stated) | i | i | i | i | i | nt | nt | nt | nt
CSC(C1CCCC1)n1nnc2ccccc21 (configuration not stated) | i | i | i | i | i | nt | nt | nt | nt
Cc1cc(Br)ccc1NCc1ccccn1 | -6* | i | i | i | i | i | i | i | i
Cc1c(NC(=S)N/N=C/c2ccc(Br)cc2)c(=O)n(-c2ccccc2)n1C | i | i | i | i | i | nt | nt | nt | nt
CCc1nnc2sc(-c3ccc(NC(=O)c4ccco4)cc3)nn12 | -8.1* | i | i | i | i | i | i | i | i
Cn1c(=O)c2c(nc(CN3CCc4ccccc4C3)n2CCCO)n(C)c1=O | i | i | i | i | i | nt | nt | nt | nt
Cc1cccc(C)c1OC(=O)CN(c1ccc(Cl)cc1)S(C)(=O)=O | -7.1* | i | i | i | i | i | i | i | i
Cc1oc(-c2ccccc2)nc1C(=O)Nc1nccs1 | -5.7* | i | i | i | i | i | i | i | i
Cc1cccc(C)c1NC(=O)NC1CC2CCC(C1)N2Cc1cccs1 (configuration not stated) | -7.5* | i | i | i | i | i | i | i | i
Cn1c(NNC(=O)c2cccc3ccccc23)cc(=O)n(C)c1=O | i | i | i | i | i | nt | nt | nt | nt
O=S(=O)(NNc1ccc(F)cc1F)c1cccc(Cl)c1 | i | i | i | i | i | nt | nt | nt | nt
CC1CCN(C(=O)CSc2nc3[nH]ncc3c(=O)[nH]2)CC1 | -6.4* | i | i | i | i | i | i | i | i
Cc1ccccc1OCC(O)Cn1c(=N)n(CCN2CCOCC2)c2ccccc21 (configuration not stated) | -8.5*! | i | i | i | i | i | i | i | i
COc1cc2nc(Nc3ccc(C)c(Cl)c3)nc(N)c2cc1OC | i | i | i | i | i | nt | nt | nt | nt
O=C(Nc1ccccc1N1CCCC1)C1CCN(C(=O)c2ccc(F)cc2)CC1 | i | i | i | i | i | nt | nt | nt | nt
SMILES | MrgX1 antag | MrgX1 agonist | MrgX1 PAM | RGS4 pot | RGS4 inh | MrgX1 ant reconf | HEK293 Ca flux | HEK293 Ca counter | HEK293 Ca cntr2
CNC(=O)c1ccccc1-c1ccccc1 | -5.3* | i | i | i | i | i | i | i | i
S=C(NCc1ccc(Cl)cc1Cl)NC1CCCCC1 | -4.6* | i | i | i | i | 60%* | i | i | i
CN1CCN(C(=O)c2cnn(-c3ccccc3)c2NC(=O)c2cccs2)CC1 | -5.9* | i | i | i | i | i | i | i | i
CC1(C)Cc2nc(N3CCOCC3)c(C#N)cc2CO1 | -6.1* | i | i | i | i | i | i | i | i
O=C(O)c1ccc2c(=O)n3c(nc2c1)/C(=C/c1ccccc1C(F)(F)F)CCCC3 | i | i | i | i | i | nt | nt | nt | nt
CCc1noc(C)c1C(=O)Nc1nc(-c2ccc(OC)c(OC)c2)cs1 | i | i | i | i | i | nt | nt | nt | nt
CC1CCCC(C)N1C(=O)CSCc1ccc(Cl)cc1 (configuration not stated) | -4.7* | i | i | i | i | i | i | i | i
Cc1ccc(Nc2nnc(SCC(=O)c3ccc(Br)s3)s2)c(C)c1 | i | i | i | i | i | nt | nt | nt | nt
CC1=C(C)Cc2c(OC(=O)c3ccccc3)ccc(OC(=O)c3ccccc3)c2C1 | i | i | i | i | i | nt | nt | nt | nt
CCOC(=O)C1CCN(C(=O)CCCN2C(=O)c3ccccc3C2=O)CC1 | -10* | i | i | i | i | i | i | i | i
